Test results taken from ChEMBL document CHEMBL4270592, “8-Aryl-6-chloro-3-nitro-2-(phenylsulfonylmethyl)imidazo[1,2-a]pyridines as potent antitrypanosomatid molecules bioactivated by type 1 nitroreductases” (Eur J Med Chem, 2018).
pIC50: −log10 of the molar value.

Experiments:
HepG2 = assay: Cytotoxicity against human HepG2 cells assessed as reduction in cell viability after 72 hrs by MTT assay; format: cell-based; conditions: hepg2, 72 h
Summary of the method: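 HepG2 cells in RPMI with 10% FCS, L-glutamine and penicillin/streptomycin, 37 °C, 6% CO2. After 24 h, compounds in DMSO (final <0.5% v/v) added for 72 h, in duplicate. Precipitate checked, MTT (0.5 mg/mL) 2 h, formazan dissolved in DMSO, A570 with 630 nm reference. Viability as % of untreated control; CC50 from dose-response curve; doxorubicin positive control.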

[1] = Selectivity index, ratio of CC50 for human HepG2 cells to IC50 for axenic amastigote stage of Leishmania infantum; format: toxicity; conditions: read-out: Ratio CC50/IC50
[2] = test system: Trypanosoma brucei brucei; assay: Antitrypanosomal activity against trypomastigote stage of Trypanosoma brucei brucei AnTat 1.9 assessed as decrease in parasite viability after 69 hrs by Alamar blue assay; format: functional, organism-based; conditions: AnTat 1.9, 69 h
Summary of the method: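 AnTat 1.9 in MEM with Earle's salts plus 0.5 mM mercaptoethanol, 1.5 mM L-cysteine, 0.05 mM bathocuproine sulfate and 20% heat-inactivated horse serum, 37 °C, 5% CO2. Seeded 2000 parasites/100 µL with compounds in DMSO, in duplicate, 69 h, then Alamar Blue for 5 h.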

[3] = Selectivity index, ratio of CC50 for human HepG2 cells to IC50 for trypomastigote stage of Trypanosoma brucei brucei AnTat 1.9; format: toxicity; conditions: read-out: Ratio CC50/IC50
Leishmania donovani [4] = assay: Antileishmanial activity against promastigote stage of Leishmania donovani MHOM/IN/00/DEVI assessed as inhibition of parasite metabolic activity after 72 hrs by MTT assay; format: functional, organism-based
Summary of the method: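 MHOM/IN/00/DEVI log-phase promastigotes in Schneider's medium with 20% FCS, 2 mM L-glutamine and antibiotics. Seeded at 10⁶ parasites/mL with compounds in DMSO (final <0.5% v/v), in duplicate, 72 h at 27 °C. MTT added for 4 h, stopped with 50% isopropanol–10% SDS, A570 read. IC50 by nonlinear regression, mean of three independent experiments.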

[5] = Selectivity index, ratio of CC50 for human HepG2 cells to IC50 for promastigote stage of Leishmania donovani MHOM/IN/00/DEVI; format: toxicity; conditions: read-out: Ratio CC50/IC50
Leishmania donovani [6] = assay: Antileishmanial activity against intramacrophage amastigote stage of Leishmania donovani infected in human THP1 cells after 120 hrs by Giemsa staining based microscopy; format: functional, organism-based; conditions: THP-1, 120 h
Summary of the method: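 THP-1 cells differentiated with PMA (final 50 ng/mL) for 48 h at 37 °C, 6% CO2. Infected 10:1 with L. donovani promastigotes acidified 24 h at 27 °C in Schneider 20% FCS pH 5.4. After 24 h, compounds added in duplicate (DMSO <0.5% v/v) for 120 h.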

THP-1 = assay: Cytotoxicity against human THP1 cells assessed as reduction in cell viability after 72 hrs by MTT assay; format: cell-based; conditions: thp-1, 72 h
Summary of the method: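 THP1 cells in complete RPMI with PMA (final 50 ng/mL) at 10⁶ cells/mL, differentiated 48 h. Compounds in DMSO (final <0.5% v/v) then added for 72 h at 37 °C. MTT (0.5 mg/mL in FCS-free medium) 2 h, formazan dissolved in DMSO, A570 with 630 nm reference. Viability as % of untreated control; CC50 from dose-response curve; doxorubicin positive control.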

Leishmania donovani [7] = assay: Antileishmanial activity against wild type promastigote stage of Leishmania donovani MHOM/SD/62/1S-CL2D LdBOB after 72 hrs by resazurin dye based assay; format: functional, organism-based
Summary of the method: (§1)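 Clonal L. donovani LdBOB promastigotes grown at 26 °C in modified M199. NTR1 and NTR2 overexpressers kept in nourseothricin 100 µg/mL. Triplicate 10 mL cultures seeded at 5×10^4 parasites/mL with drug for 72 h. Aliquots received 50 µM resazurin, read by fluorescence (ex 528/em 590 nm) after 4 h. Background-corrected 2-parameter fit gave EC50; at least two repeats, mean ± SD.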

[8] = Substrate activity at recombinant type-1 nitroreductase in promastigote stage of Leishmania donovani MHOM/SD/62/1S-CL2D LdBOB assessed as inhibition of parasite growth after 72 hrs by resazurin dye based assay; summary of the method: as §1
[9] = Substrate activity at recombinant nitroreductase 2 in promastigote stage of Leishmania donovani MHOM/SD/62/1S-CL2D LdBOB assessed as inhibition of parasite growth after 72 hrs by resazurin dye based assay; summary of the method: as §1
[10] = Selectivity ratio of IC50 for wild type promastigote stage of Leishmania donovani MHOM/SD/62/1S-CL2D LdBOB to substrate activity at recombinant type-1 nitroreductase in promastigote stage of Leishmania donovani MHOM/SD/62/1S-CL2D LdBOB; format: toxicity
Summary of the method: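 LdBOB promastigotes grown at 26 °C in modified M199. NTR1- and NTR2-overexpressing lines were kept with 100 µg/mL nourseothricin. Triplicate 10 mL cultures seeded at 5×10^4 parasites/mL with drug for 72 h. Aliquots given 50 µM resazurin, fluorescence (ex 528/em 590 nm) read after 4 h. EC50 from a background-corrected 2-parameter fit; at least two repeats, mean plus SD.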

[11] = Electrochemical behavior of the compound assessed as redox potential corrected toward normal hydrogen electrode by cyclic voltammetry; format: physicochemical
Leishmania infantum = assay: Antileishmanial activity against axenic amastigote stage of Leishmania infantum assessed as inhibition of parasite metabolic activity after 48 hrs by luciferase reporter gene based luminescence assay; format: functional, organism-based
Summary of the method: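 L. infantum promastigotes in log phase switched to RPMI 1640 pH 5.4 for 24 h at 24 °C, then 24 h at 37 °C to give axenic amastigotes. Seeded at 2.106 parasites/mL with compounds in DMSO (final <0.5% v/v), in duplicate, 48 h at 37 °C. Wells checked for precipitate, luciferase luminescence read, IC50 by non-linear regression as mean.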

[12] = Selectivity index, ratio of CC50 for human HepG2 cells to IC50 for intramacrophage amastigote stage of Leishmania donovani infected in human THP1 cells; format: toxicity, cell-based; conditions: read-out: Ratio CC50/IC50

O=[N+]([O-])c1c(CS(=O)(=O)c2ccccc2)nc2c(-c3cccc(CO)c3)cc(Cl)cn12
CC50 (HepG2): > 25000 nM
selectivity ratio [1]: > 17.9
pIC50 [2]: 6.82
selectivity ratio [3]: > 167
pIC50 (Leishmania donovani [4]): 5.89
selectivity ratio [5]: > 19.2
pIC50 (Leishmania donovani [6]): < 5.00
CC50 (THP-1): > 15000 nM
pIC50 (Leishmania donovani [7]): 5.85
pIC50 [8]: 7.15
pIC50 [9]: 5.72
Ratio IC50 [10]: 20 to 40
Activity [11]: -0.7 V

O=[N+]([O-])c1c(CS(=O)(=O)c2ccccc2)nc2c(-c3ccncc3)cc(Cl)cn12
pIC50 (Leishmania infantum): 5.52
CC50 (HepG2): > 50000 nM
selectivity ratio [1]: > 16.7
pIC50 [2]: 6.60
selectivity ratio [3]: > 200
pIC50 (Leishmania donovani [4]): 5.92
selectivity ratio [5]: > 41.7
pIC50 (Leishmania donovani [6]): 5.64
selectivity ratio [12]: > 21.7
CC50 (THP-1): > 25000 nM
pIC50 (Leishmania donovani [7]): 5.82
pIC50 [8]: 7.40
pIC50 [9]: 5.70
Ratio IC50 [10]: 20 to 40
Activity [11]: -0.64 V
